Source: ChEMBL document CHEMBL1149605, “A para-amino substituent on the D-ring of green tea polyphenol epigallocatechin-3-gallate as a novel proteasome inhibitor and cancer cell apoptosis inducer” (Bioorg Med Chem, 2007)
Activity calls are given as the source filed them. No cut-off for these calls is given here.

What was measured:
[1] = tested on: Raji; assay: Induction of cell death in leukemia Raji B cells at 25 uM after 24 hrs; assay type: functional, Homo sapiens
Method in brief: (§1)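 Raji B leukaemia cells grown in RPMI with 10% FBS, penicillin and streptomycin at 37 °C under 5% CO2. Treated with 25 μM compound or DMSO solvent for 24 h. Death scored by trypan blue dye exclusion: blue cells and cells with apoptotic morphology (shrinking, blebbing) on phase-contrast microscopy counted as dead.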

[2] = tested on: Raji; assay: Increase in ubiquitinated protein IkBalpha level in leukemia Raji B cells after 4 hrs; assay type: functional; conditions: for Activity: Homo sapiens
Method in brief: (§2)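 Raji B cells (RPMI, 10% FBS, 37 °C, 5% CO2) exposed to DMSO solvent or 25 μM compound for 4 or 24 h. Whole cell extracts immunoblotted with antibodies to IκB-α, p27, Bax and ubiquitin, with actin as loading control, and quantified by densitometry.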

[3] = tested on: Raji; assay: Increase in ubiquitinated protein p27 level in leukemia Raji B cells after 4 hrs; assay type: functional; conditions: for Activity: Homo sapiens, TDE = time-dependent effect; method in brief: as §2
[4] = Inhibition of chymotrypsin like activity of 20S proteasome; design: species or system Homo sapiens
Method in brief: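 Purified rabbit 20S proteasome (35 ng) incubated with the fluorogenic substrate Suc-Leu-Leu-Val-Tyr-AMC (40 μM), with or without compound. Chymotrypsin-like activity was read as substrate hydrolysis.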

[5] = tested on: Raji; assay: Increase in ubiquitinated protein bax level in leukemia Raji B cells after 4 hrs; assay type: functional; conditions: for Activity: Homo sapiens, TDE = time-dependent effect; method in brief: as §2
[6] = tested on: 20S proteasome (Oryctolagus cuniculus); assay: Inhibition of chymotrypsin like activity of 20S proteasome at 50 uM
[7] = tested on: Raji; assay: Inhibition of chymotrypsin like activity of 20S proteasome in leukemia Raji B cells at 25 uM after 24 hrs; assay type: cell-based; conditions: Homo sapiens
Method in brief: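 Raji B cells dosed at 25 μM for 4 or 24 h, then harvested and lysed. Whole cell extract (10 μg) incubated with Suc-Leu-Leu-Val-Tyr-AMC (40 μM) in 50 mM Tris-HCl pH 8 at 37 °C for 2.5 h. Released AMC read at ex 380/em 460 nm.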

[8] = tested on: Raji; assay: Induction of apoptosis in leukemia Raji B cells assessed as PARP1 ceavage after 24 hrs; assay type: functional, cell-based; conditions: Homo sapiens
Method in brief: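 Raji B cells were treated with DMSO or 25 μM compound for 4 or 24 h. Whole cell extracts were immunoblotted with a polyclonal anti-PARP antibody to detect apoptosis-specific PARP cleavage, with densitometric quantification.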

[9] = tested on: Raji; assay: Increase in ubiquitinated protein IkBalpha level in leukemia Raji B cells after 24 hrs; assay type: functional, cell-based; conditions: Homo sapiens; method in brief: as §2
[10] = tested on: Raji; assay: Increase in cell death in leukemia Raji B cells at 25 um after 24 hrs; assay type: functional, Homo sapiens; method in brief: as §1
[11] = tested on: Raji; assay: Increase in ubiquitinated protein bax level in leukemia Raji B cells after 24 hrs; assay type: functional, cell-based; conditions: Homo sapiens; method in brief: as §2
[12] = tested on: Raji; assay: Increase in ubiquitinated protein p27 level in leukemia Raji B cells after 24 hrs; assay type: functional, cell-based; conditions: Homo sapiens; method in brief: as §2
[13] = tested on: Raji; assay: Effect on apoptosis in leukemia Raji B cells assessed as increase in caspase 3 activation after 24 hrs; assay type: functional, Homo sapiens
Method in brief: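 Raji B cells (RPMI, 10% FBS, 37 °C, 5% CO2) given 25 μM compound for 4 or 24 h, then harvested and lysed. Lysates incubated with Ac-DEVD-AMC (40 μM) for 2.5 h; caspase-3 activity read from fluorogenic substrate cleavage.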

[14] = tested on: Raji; assay: Inhibition of chymotrypsin like activity of 20S proteasome in leukemia Raji B cells at 25 uM after 4 hrs; assay type: cell-based; conditions: Homo sapiens
Method in brief: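 Raji B cells treated with 25 μM compound for 4 h, then harvested and lysed. Whole-cell extract (10 μg) incubated with 40 μM Suc-Leu-Leu-Val-Tyr-AMC in 50 mM Tris-HCl pH 8 at 37 °C for 2.5 h. Free AMC read by fluorescence at 380 nm excitation and 460 nm emission.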

SMILES: Nc1ccc(C(=O)O[C@@H]2Cc3c(O)cc(O)cc3O[C@@H]2c2cc(O)c(O)c(O)c2)cc1
- Activity [1]: 10%
- Activity ([2]; TDE = time-dependent effect): tde
- Activity [3]: tde
- IC50 [4]: 840 nM
- Activity [5]: tde

SMILES: CC(=O)Oc1cc(OC(C)=O)c2c(c1)O[C@H](c1cc(OC(C)=O)c(OC(C)=O)c(OC(C)=O)c1)[C@H](OC(=O)c1cc(OC(C)=O)c(OC(C)=O)c(OC(C)=O)c1)C2
- inhibition [6]: < 20%

SMILES: CC(C)(C)OC(=O)Nc1ccc(C(=O)O[C@@H]2Cc3c(O)cc(O)cc3O[C@@H]2c2cc(O)c(O)c(O)c2)cc1
- Activity [1]: 10%
- Activity ([2]; TDE = time-dependent effect): tde
- Activity [3]: tde
- IC50 [4]: 3850 nM
- Activity [5]: tde

SMILES: CC(=O)Oc1cc(OC(C)=O)c2c(c1)O[C@H](c1cc(OC(C)=O)c(OC(C)=O)c(OC(C)=O)c1)[C@H](OC(=O)c1ccc(N)cc1)C2
- inhibition [7]: 39%
- Activity [8]: Active
- Activity [2]: inactive
- Activity [9]: Active
- Fold change [10]: 3.5
- Activity [11]: Active
- Fold change [3]: 2
- Fold change [5]: 3.3
- Activity [12]: Active
- inhibition [6]: < 20%
- Fold change [13]: 4.7

SMILES: O=C(O[C@@H]1Cc2c(O)cc(O)cc2O[C@@H]1c1cc(O)c(O)c(O)c1)c1cc(O)c(O)c(O)c1 [EPIGALOCATECHIN GALLATE]
- inhibition [7]: 10%
- inhibition [14]: 4%
- IC50 [4]: 200 nM

SMILES: CC(=O)Oc1cc(OC(C)=O)c2c(c1)O[C@H](c1cc(OC(C)=O)c(OC(C)=O)c(OC(C)=O)c1)[C@H](OC(=O)c1ccc(NC(=O)OC(C)(C)C)cc1)C2
- inhibition [7]: 65%
- Activity [8]: Active
- Fold change [2]: 1.4
- Activity [9]: Active
- Fold change [10]: 5
- Activity [11]: Active
- Fold change [3]: 2.1
- Fold change [5]: 3.5
- Activity [12]: Active
- inhibition [6]: < 20%
- Fold change [13]: 5.5
